# High-throughput results as filed in PubChem.
# UCH37 DUB inh: blocks the human deubiquitinase UCH37; purified proteasome/UCH37, Ub-AMC cleavage fluorescence; Q9Y5K5; inhibition, % (concentration not given with the values); AID 588478; actives 0.33% (n = 330,000);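 active means mean inhibition over replicate wells above about 20%, limit read from the data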;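 further: 0% = compound-free wells with enzyme and 100% = wells lacking proteasome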
# Target sequence (Q9Y5K5 whole entry, looked up): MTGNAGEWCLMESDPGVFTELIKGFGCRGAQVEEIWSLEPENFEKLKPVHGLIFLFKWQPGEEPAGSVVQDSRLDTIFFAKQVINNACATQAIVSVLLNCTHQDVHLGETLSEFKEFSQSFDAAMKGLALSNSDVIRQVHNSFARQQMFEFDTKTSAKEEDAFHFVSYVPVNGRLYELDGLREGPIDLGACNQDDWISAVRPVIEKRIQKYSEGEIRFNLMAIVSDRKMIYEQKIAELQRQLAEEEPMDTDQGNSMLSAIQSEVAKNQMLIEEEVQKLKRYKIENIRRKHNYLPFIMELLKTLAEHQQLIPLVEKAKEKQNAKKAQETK
#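 assay system = human UCH37 enzyme supplied as purified proteasome complex | amount = proteasome at 0.15 nM in the dispensed enzyme solution | schedule = 30 min compound-proteasome preincubation then 25 min substrate reaction, room temperature | measured by = fluorescence, ex 355 nm, em 460 nm | benchmarks = no-proteasome wells (full inhibition) and compound-free wells (no inhibition)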
# PP1 counter: counter-screen for PP5 inhibitors: inhibitors of human PP1-alpha; purified PP1alpha, OMFP fluorescence; inhibition, % at 6.7 µM; actives 0.9% (n = 320,000); AID 2235;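 active means inhibition above the mean inhibition of all tested compounds plus 3 SD, computed separately for each screening campaign, cut at about 15% in these data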
# Target sequence (P62136 whole entry, looked up): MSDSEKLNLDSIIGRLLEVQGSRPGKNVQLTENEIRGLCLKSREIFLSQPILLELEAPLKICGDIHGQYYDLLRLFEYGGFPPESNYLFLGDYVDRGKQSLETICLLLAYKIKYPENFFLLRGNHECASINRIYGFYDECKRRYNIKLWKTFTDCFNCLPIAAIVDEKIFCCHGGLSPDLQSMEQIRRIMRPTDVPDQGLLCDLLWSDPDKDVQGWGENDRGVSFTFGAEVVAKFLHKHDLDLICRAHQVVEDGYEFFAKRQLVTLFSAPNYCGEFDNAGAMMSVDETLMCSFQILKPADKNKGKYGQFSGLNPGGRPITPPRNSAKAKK
# UBC13 inh: human UBC13 polyubiquitination inhibition; inhibition, % at 20 µM; UBC13 polyubiquitin chain formation, TR-FRET; actives 0.47% (n = 330,000); AID 485273; in the data active means inhibition above about 45%, passing the limit was not always enough; inconclusive means no clear call, values can overlap the other calls
# CTSL1 counter: blocks F. hepatica cathepsin L1 in PFM18AAP counter-screen | inhibition, % at 5.96 µM | actives 0.49% (n = 300,000) | recombinant F. hepatica cathepsin L1, Z-Leu-Arg-MCA fluorescence | AID 1906;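 active means inhibition above the mean of all tested compounds plus 3 SD, set per screening campaign, cut at about 17% in these data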;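 further: 0% = plate median of test compound wells and 100% = 1 µM Z-Phe-Ala-diazomethylketone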
# PP5 primary: inhibitors of human protein phosphatase 5 (PP5); P53041; actives 0.18% (n = 320,000); inhibition, % at 6.7 µM; purified PP5c, OMFP substrate fluorescence; AID 1987;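 active means inhibition above the campaign's mean inhibition across all tested compounds plus 3 SD, cut at about 9.5% in these data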;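 further: 0% = DMSO only and 100% = 100 µM cantharidin control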
# PREPL inh: inhibits the human prolyl oligopeptidase-like enzyme; inhibition, % at 5.96 µM; Q4J6C6; recombinant PREPL, fluorescence polarization activity-based probe; actives 0.68% (n = 320,000);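 further: 0% = enzyme with DMSO and 100% = wells lacking enzyme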
# PREPL inh cf: human PREPL inhibition, confirmation; inhibition, % at 5.96 µM; AID 2803; shares compounds with PREPL inh; actives 67% (n = 2,000); recombinant PREPL, fluorescence polarization activity probe;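 further: 0% = protein with DMSO and 100% = wells lacking protein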
# Active calls of the source: *; i = inactive; ? = inconclusive; / = no result shown. Shown are actives, neighbours in structure and some others; about 2.3% of the full set was active somewhere. Unless noted, no stated cut-off is given here; in the data, active means inhibition above about 43%; inactive means the rest.
SMILES,UCH37 DUB inh,PP1 counter,UBC13 inh,CTSL1 counter,PP5 primary,PREPL inh,PREPL inh cf
CCNC(=O)CC(C)=NNC(=O)C1CCCCC1,2.0,/,/,/,/,/,/
Cc1ccc(N2C(=O)C(Cl)=C(N3CCCCCC3)C2=O)cc1,1.1,-3.7,-6.4,6.1,0.6,3.2,/
CC(C)C[C@@H]1CN=C(N)N1C[C@@H]1CCCN1C[C@@H](C(C)C)N1C[C@@H](Cc2ccccc2)N(CCc2ccc(Cl)c(Cl)c2)C1=N,4.4,/,15.1,/,/,70.4*,64.0*
CCOc1cc(N2CCOCC2)c(OCC)cc1NC(=O)CN1C(=O)NC(Cc2ccccc2)C1=O (stereo not drawn),4.4,-4.9,-2.4,5.2,-2.9,54.1*,56.0*
Cc1cc(N)ccc1-n1c(C)ccc1C,3.0,2.4,-3.8,2.7,0.3,59.3*,10.9
O=C(NN=Cc1ccc(Sc2ccccn2)o1)c1cccc(Br)c1,-0.6,/,/,/,/,/,/
COc1ccc(NC(=O)CSCC(=O)N(C)CC(=O)Nc2ccc(Cl)c(C(F)(F)F)c2)cc1,1.0,0.9,6.2,1.7,0.9,20.0,/
C=CC[n+]1c(/C=C2\C=Cc3cc(C)ccc3N2CC)ccc2ccccc21,9.9,7.3,-145.4,-1.3,4.6,45.8*,59.6*
CCNc1cc(O)ccc1C,/,-3.4,-16.9,/,3.7,69.5*,15.2
Cc1ccc2c(CC(=O)Nc3ccc(N4CCN(C)CC4)cc3C)coc2c1,-1.7,1.7,9.0,-1.9,-2.7,60.8*,59.8*
O=C(COc1ccccc1Cl)Nc1ccc(N2CCN(C(=O)c3ccccc3)CC2)cc1,1.5,1.1,2.1,3.8,2.2,63.8*,61.5*
Cc1ccc(C=N/N=C2/NC(=O)C(CC(=O)Nc3ccc(Cl)cc3)S2)o1 (stereo not drawn),4.9,/,/,/,/,/,/
NC(=O)c1ccc(Cn2c(C(=O)c3ccc(Cl)cc3)c3ccccc3[n+]2[O-])cc1,0.5,0.5,0.5,-1.7,1.8,11.2,/
O=C(NNC(=O)C1CCN(S(=O)(=O)c2ccc(Cl)cc2)CC1)c1ccc(Cl)cc1,3.1,-5.3,28.6,1.4,2.1,-10.3,/
CCC(=O)N1CCN(c2ccc(NC(=O)COc3ccc(CC)cc3)cc2)CC1,6.2,1.9,-3.0,2.1,0.5,44.7*,47.6*
CC(C)(C)c1ccc(Cn2nnc3c(=O)[nH]c(C4CCCN(C(=O)Cc5cccs5)C4)nc32)cc1 (stereo not drawn),6.0,13.9,-4.9,2.1,4.2,8.1,/
CC1CCCN(Cc2c(O)ccc3c(=O)c(-c4nc5ccccc5s4)c(N)oc23)C1 (stereo not drawn),-131.2,4.8,19.5,-0.2,5.3,64.6*,62.1*
O=C(C[n+]1ccc(Cc2ccccc2)cc1)Nc1ccc([N+](=O)[O-])cc1Cl,/,-2.9,13.2,4.5,-1.8,55.9*,29.0
O=C(O)c1ccccc1NS(=O)(=O)c1ccc(NN=Cc2ccc(F)cc2)c([N+](=O)[O-])c1,10.9,/,-47.3,/,/,43.6*,36.7
COc1ccc(C=NNC(=O)c2ccc(Br)cc2)cc1CN1CCOCC1,4.7,/,/,/,/,/,/
O=C(O)c1nn(-c2ccc(F)cc2)ccc1=O,3.6,5.8,-0.5,0.7,3.0,17.4,/
O=C(O)c1cc(-c2ccccc2Cl)n(-c2ccccc2)n1,3.3,3.4,-1.0,-6.1,-0.8,-12.0,/
C=CC[n+]1c(-c2ccc(Cl)cc2Cl)csc1Nc1ccc(NC(C)=O)cc1,4.4,2.1,0.7,-0.5,4.4,58.9*,63.0*
O=C(CSc1nnc(-c2ccc(O)cc2)n1Cc1ccco1)c1ccccc1,0.7,2.9,3.1,2.3,1.1,-0.8,/
COc1ccc(NS(=O)(=O)c2cc(NC(=O)c3cc(F)c(F)c(F)c3F)ccc2N2CCCC2)cc1,1.3,3.8,-8.2,-3.2,1.9,46.3*,38.9
SMILES,UCH37 DUB inh,PP1 counter,UBC13 inh,CTSL1 counter,PP5 primary,PREPL inh,PREPL inh cf
O=C(CCc1ccccc1)NC(c1cccs1)c1cc(Cl)c2cccnc2c1O (stereo not drawn),4.9,/,/,/,/,/,/
COc1ccc(C=NOCC(=O)NCc2cccs2)c(OC)c1,3.3,/,/,/,/,/,/
Cc1noc(C)c1S(=O)(=O)N(C)C[C@H]1Oc2c(NC(=O)Nc3ccc(C(F)(F)F)cc3)cccc2C(=O)N([C@H](C)CO)C[C@@H]1C,/,/,20.8,/,/,52.4*,59.0*
COc1ccc(N2CCN(c3nc4c(C)cccn4c(=O)c3/C=C(\C#N)C(N)=O)CC2)cc1,-141.1,-0.2,8.7,-5.8,2.0,53.6*,52.6*
COc1ccc(OC)c(C(C)=NNc2ccc(C(=O)O)cc2)c1,1.2,/,/,/,/,/,/
CC(C)(C)[C@@H]1COC(=O)[C@H](Cc2ccc(F)cc2)CC/C=C\C[C@@H](CC(=O)NCCO)C(=O)N1,-0.2,/,-3.1,/,/,49.0*,34.8
O=C(COc1ccccc1[N+](=O)[O-])N/N=C/c1cccc(OC(=O)c2ccc3c(c2)OCO3)c1,/,2.4,-3.1,2.1,1.1,46.5*,19.5
CC1(C)CCCN(Cc2c(O)ccc3c(=O)c(-c4nc5ccccc5s4)c(N)oc23)C1,-202.3,-3.3,2.7,4.4,-1.5,43.6*,38.0
C=CCn1cc(C=NNc2nc3ccccc3[nH]2)c2ccccc21,-10.2,/,/,/,/,/,/
Cc1ccc(NC(=S)NNC(=O)c2nn(C)cc2Cl)cc1,1.9,-1.6,-2.4,-0.8,-1.3,-1.8,/
Cc1ccc(S(=O)(=O)NCC(=O)OCC(=O)Nc2cccc(S(=O)(=O)NC3=NCCCCC3)c2)cc1C,3.8,0.7,-0.2,-23.4,-0.3,-7.5,/
COc1ccc(-c2cn(Cc3ccc4c(c3)C(=O)c3ccccc3C4=O)nn2)cc1,1.4,2.4,-5.8,-3.7,3.2,48.4*,37.3
Oc1ccc(Nc2nc(N3CCCC3)c3ccccc3n2)cc1,4.6,7.0,27.7,-0.1,-0.1,72.3*,65.7*
COc1ccccc1C=NNC(=O)CC(=O)Nc1ccc(Cl)c(Cl)c1,2.4,/,/,/,/,/,/
CCN(CC)c1ccc(-c2nn3c(-c4ccccc4OC)nnc3s2)cc1,-274.7,15.8*,18.0,3.8,8.1,56.9*,38.8
Cc1cc(NC(=O)c2cc(-c3ccc(C)s3)nc3ccccc23)no1,-107.3,-1.3,39.9,3.6,0.1,-0.1,/
COc1ccc(CC(C)=NNC(=S)Nc2ccc(Cl)cc2)cc1,0.6,/,/,/,/,/,/
Cc1nnc(C)n1N=Cc1ccc(-c2ccccc2Cl)o1,9.1,/,/,/,/,/,/
CCN1CCN(c2ccc(NC(=O)COc3ccccc3Cl)cc2)CC1,-1.8,-8.3,6.3,1.9,0.8,47.4*,40.0
Cc1cc2cc(CNC(=O)c3ccc(Br)o3)ccc2n1C,5.8,11.1,-7.6,-2.1,2.6,65.2*,65.6*
Cc1cccc(C)c1OCC(=O)NC1CC1,0.5,0.0,0.8,-0.2,2.5,5.8,/
CCOc1ccc(-c2cc(C(=O)NCCCn3ccnc3)c3ccccc3n2)cc1,-150.7,3.1,16.5,0.4,-0.8,-0.3,/
Cc1ncc([N+](=O)[O-])n1CC(=O)NN=Cc1ccccc1F,4.1,/,/,/,/,/,/
COc1ccc(C(C)=NNC(=S)Nc2cc(C)ccc2C)cc1,5.5,/,/,/,/,/,/
COc1cccc2sc(Nc3nc(-c4ccccn4)cs3)nc12,-4.4,17.1*,-0.7,0.0,0.8,49.9*,45.6*
